≈ marks a conversion by molar mass, not a printed value. Calls of active or inactive are those of the source. The calls are words filed in the database; no cut-off is given here.
Assays:
Klebsiella aerogenes [1] = assay: Antimicrobial activity against Klebsiella aerogenes NCIM 2239 after 24 hrs by serial dilution method; assay type: functional; conditions: NCIM 2239, 24 h
Outline: (§1)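 Broth dilution MIC in nutrient broth, run only for organisms found sensitive in disc diffusion. Compounds are two-fold serially diluted in 1 ml sterile broth per tube, spanning 3.9 to 1000. Inoculated tubes are incubated at 37 °C for 24 h.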

Aspergillus fumigatus [2] = assay: Antimicrobial activity against Aspergillus fumigatus NCIM 902 after 72 hrs by serial dilution method; assay type: functional; conditions: NCIM 902, 72 h
Outline: (§2)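 MIC by broth dilution in Sabouraud's dextrose broth, only for fungi sensitive in disc diffusion. Two-fold serial dilutions of compounds are made in 1 ml broth per tube, range 3.9 to 1000. Inoculated tubes are incubated at 27 °C for 72 h.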

[3] = system: Rhodococcus corynebacterioides; assay: Antimicrobial activity against Corynebacterium rubrum NCIM 2252 after 24 hrs by serial dilution method; assay type: functional; conditions: Rhodococcoides corynebacterioides, NCIM 2252, 24 h; outline: as §1
Penicillium chrysogenum [4] = assay: Antimicrobial activity against Penicillium chrysogenum NCIM 707 at 1000 ug/disk after 72 hrs by disk diffusion method; assay type: functional
Outline: (§3)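 Disc diffusion on Sabouraud's dextrose agar. 100 µl of fungal suspension at 10⁶ CFU/ml is spread on the plate. Discs carry test compounds at two loadings in DMSO; DMSO alone is the negative control. Clotrimazole disc is the positive reference. Plates are incubated at 27 °C for 72 h, and the zone of inhibition diameter is measured.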

Trichoderma viride = assay: Antimicrobial activity against Trichoderma viride NCIM 1195 at 500 ug/disk after 72 hrs by disk diffusion method; assay type: functional; conditions: NCIM 1195, 72 h, read-out: DIZ
Outline: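 Fungal disc diffusion. 100 µl of suspension at 10⁶ CFU/ml was spread on Sabouraud's dextrose agar. Discs carrying test compound in DMSO were applied, with a DMSO-only disc as negative control. Plates were incubated at 27 °C for 72 h, and the zone of inhibition diameter was measured.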

Aspergillus niger [5] = assay: Antimicrobial activity against Aspergillus niger NCIM 1196 at 1000 ug/disk after 72 hrs by disk diffusion method
Aspergillus niger [6] = assay: Antimicrobial activity against Aspergillus niger NCIM 1196 at 500 ug/disk after 72 hrs by disk diffusion method
Aspergillus parasiticus = assay: Antimicrobial activity against Aspergillus parasiticus NCIM 904 at 500 ug/disk after 72 hrs by disk diffusion method; assay type: functional; conditions: NCIM 904, 72 h, read-out: DIZ; outline: as §3
Lipomyces lipofer [7] = assay: Antimicrobial activity against Lipomyces lipofer NCIM 3252 at 500 ug/disk after 72 hrs by disk diffusion method; assay type: functional; conditions: for zone of inhibition at 500 µg/disc: NCIM 3252, 72 h, read-out: DIZ; outline: as §3
Escherichia coli = assay: Antimicrobial activity against Escherichia coli NCIM 2065 at 500 ug/disk after 24 hrs by disk diffusion method; assay type: functional; conditions: for zone of inhibition at 500 µg/disc: NCIM 2065, 24 h, read-out: DIZ
Outline: (§4)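 Disc diffusion on Mueller–Hinton agar. 100 µl of bacterial suspension at 10⁸ CFU/ml is spread on the plate. Discs carry test compounds at two loadings, dissolved in DMSO; DMSO alone serves as negative control. Ofloxacin disc is the positive reference. Plates are incubated at 37 °C for 24 h, and the inhibition zone diameter is measured.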

Aspergillus fumigatus [8] = assay: Antimicrobial activity against Aspergillus fumigatus NCIM 902 at 1000 ug/disk after 72 hrs by disk diffusion method; assay type: functional; conditions: for zone of inhibition at 1000 µg/disc: NCIM 902, 72 h, read-out: DIZ; outline: as §3
Staphylococcus = assay: Antimicrobial activity against Staphylococcus albus NCIM 2178 after 24 hrs by serial dilution method; assay type: functional; conditions: NCIM 2178, 24 h
Pseudomonas aeruginosa = assay: Antimicrobial activity against Pseudomonas aeruginosa NCIM 2200 after 24 hrs by serial dilution method; assay type: functional; conditions: NCIM 2200, 24 h; outline: as §1
Bacillus cereus = assay: Antimicrobial activity against Bacillus cereus NCIM 2155 after 24 hrs by serial dilution method; assay type: functional; conditions: NCIM 2155, 24 h; outline: as §1
Salmonella typhimurium = assay: Antimicrobial activity against Salmonella Typhimurium NCIM 2501 after 24 hrs by serial dilution method; assay type: functional, Salmonella enterica subsp. enterica serovar Typhimurium; conditions: Salmonella enterica, NCIM 2501, 24 h
Proteus vulgaris = assay: Antimicrobial activity against Proteus vulgaris NCIM 2027 after 24 hrs by serial dilution method; assay type: functional; conditions: NCIM 2027, 24 h; outline: as §1
Bacillus subtilis = assay: Antimicrobial activity against Bacillus subtilis NCIM 2063 after 24 hrs by serial dilution method; assay type: functional; conditions: NCIM 2063, 24 h; outline: as §1
Lipomyces lipofer [9] = assay: Antimicrobial activity against Lipomyces lipofer NCIM 3252 after 72 hrs by serial dilution method; assay type: functional; conditions: NCIM 3252, 72 h; outline: as §2
Aliivibrio fischeri = assay: Antimicrobial activity against Vibrio fischeri NCIM 2154 at 1000 ug/disk after 24 hrs by disk diffusion method; assay type: functional; conditions: NCIM 2154, 24 h, read-out: DIZ
Outline: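 Disc diffusion. 100 µl of bacterial suspension at 10⁸ CFU/ml was spread on Mueller–Hinton agar. Discs loaded with test compound dissolved in DMSO were placed on the lawn, with a DMSO-only disc as negative control. Plates were incubated at 37 °C for 24 h, and the inhibition zone diameter was measured.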

Klebsiella aerogenes [10] = assay: Antimicrobial activity against Klebsiella aerogenes NCIM 2239 at 1000 ug/disk after 24 hrs by disk diffusion method; assay type: functional; conditions: NCIM 2239, 24 h, read-out: DIZ; outline: as §4
Penicillium chrysogenum [11] = assay: Antimicrobial activity against Penicillium chrysogenum NCIM 707 after 72 hrs by serial dilution method; assay type: functional; conditions: NCIM 707, 72 h; outline: as §2
Aspergillus niger [12] = assay: Antimicrobial activity against Aspergillus niger NCIM 902 after 72 hrs by serial dilution method; assay type: functional; conditions: NCIM 1196, 72 h, in the assay text read “NCIM 1196” for “NCIM 902”; outline: as §2
Aspergillus niger [13] = assay: Antimicrobial activity against Aspergillus niger NCIM 902 at 1000 ug/disk after 72 hrs by disk diffusion method; assay type: functional; conditions: NCIM 1196, 72 h, in the assay text read “NCIM 1196” for “NCIM 902”, read-out: DIZ; outline: as §3
Aspergillus niger [14] = assay: Antimicrobial activity against Aspergillus niger NCIM 902 at 500 ug/disk after 72 hrs by disk diffusion method; assay type: functional; conditions: NCIM 1196, 72 h, in the assay text read “NCIM 1196” for “NCIM 902”, read-out: DIZ; outline: as §3

MIC (Klebsiella aerogenes [1]) [µg/mL]	MIC (Aspergillus fumigatus [2]) [µg/mL]	MIC [3] [µg/mL]	MIC (Staphylococcus) [µg/mL]	MIC (Pseudomonas aeruginosa) [µg/mL]	MIC (Bacillus cereus) [µg/mL]	MIC (Salmonella typhimurium) [µg/mL]	MIC (Proteus vulgaris) [µg/mL]	MIC (Bacillus subtilis) [µg/mL]	MIC (Lipomyces lipofer [9]) [µg/mL]	SMILES	zone of inhibition at 500 µg/disc (Trichoderma viride) [mm]	diameter of the inhibition zone (DIZ) (Aspergillus niger [5])	diameter of the inhibition zone (DIZ) (Aspergillus niger [6])	zone of inhibition at 500 µg/disc (Aspergillus parasiticus) [mm]	zone of inhibition at 500 µg/disc (Lipomyces lipofer [7]) [mm]	zone of inhibition at 500 µg/disc (Escherichia coli) [mm]	zone of inhibition at 1000 µg/disc (Aspergillus fumigatus [8]) [mm]	zone of inhibition at 1000 µg/disc (Aliivibrio fischeri) [mm]	zone of inhibition at 1000 µg/disc (Klebsiella aerogenes [10]) [mm]	diameter of the inhibition zone (DIZ) (Penicillium chrysogenum [4])	other results
31.2 (≈ 78.3 µM)	62.5 (≈ 157 µM)	125 (≈ 314 µM)	125 (≈ 314 µM)	125 (≈ 314 µM)	15.6 (≈ 39.2 µM)	15.6 (≈ 39.2 µM)	125 (≈ 314 µM)	31.2 (≈ 78.3 µM)	62.5 (≈ 157 µM)	CC1(C)CC(=O)C2=C(C1)Nc1c(ccc3ccccc13)C2c1cccc([N+](=O)[O-])c1 (stereo not given)	10	inactive	inactive	10	8	10	10	10	11	–	zone of inhibition at 1000 µg/disc (Penicillium chrysogenum [4]; NCIM 707, 72 h, read-out: DIZ): 11 mm; MIC (Penicillium chrysogenum [11]): 62.5 µg/mL (≈ 157 µM)
125 (≈ 337 µM)	125 (≈ 337 µM)	125 (≈ 337 µM)	62.5 (≈ 169 µM)	–	62.5 (≈ 169 µM)	62.5 (≈ 169 µM)	125 (≈ 337 µM)	31.2 (≈ 84.2 µM)	62.5 (≈ 169 µM)	O=C1CCCC2=C1C(c1cccc([N+](=O)[O-])c1)c1ccc3ccccc3c1N2 (stereo not given)	9	–	–	11	8	9	9	9	9	inactive	MIC (Aspergillus niger [12]): 125 µg/mL (≈ 337 µM); zone of inhibition at 1000 µg/disc (Aspergillus niger [13]): 7 mm; zone of inhibition at 500 µg/disc (Aspergillus niger [14]): 7 mm
62.5 (≈ 161 µM)	125 (≈ 322 µM)	62.5 (≈ 161 µM)	125 (≈ 322 µM)	62.5 (≈ 161 µM)	15.6 (≈ 40.2 µM)	31.2 (≈ 80.4 µM)	62.5 (≈ 161 µM)	31.2 (≈ 80.4 µM)	–	CC1(C)CC(=O)C2=C(C1)Nc1c(ccc3ccccc13)C2c1ccc(Cl)cc1 (stereo not given)	7	inactive	inactive	12	–	7	8	9	11	inactive	diameter of the inhibition zone (DIZ) (Lipomyces lipofer [7]): inactive

More lines, now with the values behind:

SMILES	MIC (Klebsiella aerogenes [1]) [µg/mL]	MIC (Aspergillus fumigatus [2]) [µg/mL]	MIC [3] [µg/mL]	MIC (Staphylococcus) [µg/mL]	MIC (Pseudomonas aeruginosa) [µg/mL]	MIC (Bacillus cereus) [µg/mL]	MIC (Salmonella typhimurium) [µg/mL]	MIC (Proteus vulgaris) [µg/mL]	MIC (Bacillus subtilis) [µg/mL]	MIC (Lipomyces lipofer [9]) [µg/mL]	zone of inhibition at 500 µg/disc (Trichoderma viride) [mm]	diameter of the inhibition zone (DIZ) (Aspergillus niger [5])	diameter of the inhibition zone (DIZ) (Aspergillus niger [6])	zone of inhibition at 500 µg/disc (Aspergillus parasiticus) [mm]	zone of inhibition at 500 µg/disc (Lipomyces lipofer [7]) [mm]	zone of inhibition at 500 µg/disc (Escherichia coli) [mm]	zone of inhibition at 1000 µg/disc (Aspergillus fumigatus [8]) [mm]	zone of inhibition at 1000 µg/disc (Aliivibrio fischeri) [mm]	zone of inhibition at 1000 µg/disc (Klebsiella aerogenes [10]) [mm]	diameter of the inhibition zone (DIZ) (Penicillium chrysogenum [4])	other results
CC1(C)CC(=O)C2=C(C1)Nc1c(ccc3ccccc13)C2c1ccccc1Cl (stereo not given)	125 (≈ 322 µM)	125 (≈ 322 µM)	–	–	–	31.2 (≈ 80.4 µM)	31.2 (≈ 80.4 µM)	–	62.5 (≈ 161 µM)	125 (≈ 322 µM)	7	inactive	inactive	8	7	7	8	9	9	inactive	–
CC1(C)CC(=O)C2=C(C1)Nc1c(ccc3ccccc13)C2c1ccccc1O (stereo not given)	62.5 (≈ 169 µM)	–	–	–	–	62.5 (≈ 169 µM)	31.2 (≈ 84.4 µM)	–	62.5 (≈ 169 µM)	–	10	inactive	inactive	10	–	–	–	8	10	inactive	diameter of the inhibition zone (DIZ) (Lipomyces lipofer [7]): inactive; diameter of the inhibition zone (DIZ) (Escherichia coli): inactive; diameter of the inhibition zone (DIZ) (Aspergillus fumigatus [8]): inactive
